Assay results reported in ChEMBL document CHEMBL1932992, “Synthesis and anticonvulsant activity of 1-(8-(benzyloxy)quinolin-2-yl)-6-substituted-4,6-diazaspiro[2,4]heptane-5,7-diones” (Eur J Med Chem, 2012).
Activity calls are given as the source filed them.

Key:
Mus musculus [1] = test: Anticonvulsant activity in Kunming mouse assessed as protection against maximal electroshock-induced seizure at 300 mg/kg, ip after 0.5 hrs; type: functional, organism-based; parameters: dose 300 mg/kg
Method in brief: (§1)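 Male Kunming mice (20 ± 2.0 g) received ip 30, 100 or 300 mg/kg as a suspension in 0.5% methylcellulose, one to four mice per dose. At 0.5 h and 4.0 h, a 60-Hz, 50-mA current was applied for 0.25 s via corneal electrodes. Protection meant no hindlimb tonic extension. The value is the minimal dose protecting half or more of the mice.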

Mus musculus [2] = test: Anticonvulsant activity in Kunming mouse assessed as protection against subcutaneous pentylenetetrazole-induced seizure at 300 mg/kg, ip after 0.5 hrs; type: functional, organism-based; parameters: dose 300 mg/kg
Method in brief: (§2)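 Male Kunming mice (20 ± 2.0 g) were given ip doses of 30, 100 or 300 mg/kg in 0.5% methylcellulose, one to four mice per dose. They were then challenged with subcutaneous pentylenetetrazole dissolved in 0.9% saline at 0.5 h and 4.0 h. Protection was the absence of even a threshold seizure (a single clonic spasm lasting at least 5 s). The value is the minimal dose active in half or more of the mice.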

Mus musculus [3] = test: Anticonvulsant activity in ip dosed Kunming mouse assessed as protection against maximal electroshock-induced seizure after 4 hrs; type: functional; details: read-out: MED; method in brief: as §1
[4] = Neurotoxicity in ip dosed Kunming mouse assessed as minimal motor impairment after 0.5 hrs by rotarod test; type: toxicity, organism-based; details: in vivo
Mus musculus [5] = test: Anticonvulsant activity in Kunming mouse assessed as protection against subcutaneous pentylenetetrazole-induced seizure at 300 mg/kg, ip after 4 hrs; type: functional, organism-based; parameters: dose 300 mg/kg; method in brief: as §2
Mus musculus [6] = test: Anticonvulsant activity in ip dosed Kunming mouse assessed as protection against maximal electroshock-induced seizure after 0.5 hrs; type: functional; details: read-out: MED; method in brief: as §1
Mus musculus [7] = test: Anticonvulsant activity in ip dosed Kunming mouse assessed as protection against subcutaneous pentylenetetrazole-induced seizure after 0.5 hrs; type: functional; details: read-out: MED; method in brief: as §2
Mus musculus [8] = test: Neurotoxicity in Kunming mouse assessed as minimal motor impairment at 300 mg/kg, ip after 4 hrs by rotarod test; type: toxicity, organism-based; parameters: dose 300 mg/kg, route intraperitoneal; details: in vivo
Method in brief: (§3)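 Rotorod screen in trained male Kunming mice dosed ip at 30, 100 or 300 mg/kg in 0.5% methylcellulose, read at 0.5 h and 4.0 h. Mice were placed on a knurled rod 1 in. in diameter turning at 6 rpm. Impairment was failure to stay on the rod for at least 1 min in each of four trials. The value is the minimal dose affecting half or more of the mice.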

Mus musculus [9] = test: Anticonvulsant activity in Kunming mouse assessed as protection against maximal electroshock-induced seizure at 300 mg/kg, ip after 4 hrs; type: functional, organism-based; parameters: dose 300 mg/kg; method in brief: as §1
Mus musculus [10] = test: Neurotoxicity in Kunming mouse assessed as minimal motor impairment at 300 mg/kg, ip after 0.5 hrs by rotarod test; type: toxicity, organism-based; parameters: dose 300 mg/kg, route intraperitoneal; details: in vivo; method in brief: as §3
Mus musculus [11] = test: Anticonvulsant activity in ip dosed Kunming mouse assessed as protection against subcutaneous pentylenetetrazole-induced seizure after 4 hrs; type: functional; details: read-out: MED; method in brief: as §2
Mus musculus [12] = test: Protective index, ratio of TD50 for ip dosed Kunming mouse to ED50 for ip dosed Kunming mouse by maximal electroshock seizure test; type: functional
Mus musculus [13] = test: Protective index, ratio of TD50 for ip dosed Kunming mouse to ED50 for ip dosed Kunming mouse by subcutaneous pentylenetetrazole induced seizure test; type: functional
Mus musculus [14] = test: Anticonvulsant activity in ip dosed Kunming mouse assessed as protection against subcutaneous pentylenetetrazole-induced seizure; type: functional
Method in brief: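 Median effective dose in male Kunming mice, groups of 10, given a range of ip doses until at least three points fell between 10–90% seizure protection.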

Mus musculus [15] = test: Anticonvulsant activity in ip dosed Kunming mouse assessed as protection against maximal electroshock-induced seizure; type: functional

O=C1NC2(CC2c2ccc3cccc(OCc4ccccc4)c3n2)C(=O)N1c1ccccc1 (racemic)
Activity (Mus musculus [1]): inactive | Activity (Mus musculus [2]): inactive | minimal effective dose (Mus musculus [3]): 300 mg/kg | MTD at 0.5 h [4]: 300 mg/kg | Activity (Mus musculus [5]): inactive

O=C1NC(=O)C2(CC2c2ccc3cccc(OCc4ccccc4)c3n2)N1 (racemic)
minimal effective dose (Mus musculus [6]): 300 mg/kg | minimal effective dose (Mus musculus [7]): 300 mg/kg | Activity (Mus musculus [8]): Non-toxic | MTD at 0.5 h [4]: 300 mg/kg | Activity (Mus musculus [5]): inactive | Activity (Mus musculus [9]): inactive

CN1C(=O)NC2(CC2c2ccc3cccc(OCc4ccccc4)c3n2)C1=O (racemic)
minimal effective dose (Mus musculus [6]): 100 mg/kg | Activity (Mus musculus [2]): inactive | Activity (Mus musculus [10]): Non-toxic | minimal effective dose (Mus musculus [11]): 300 mg/kg | Activity (Mus musculus [9]): inactive

CCCCN1C(=O)NC2(CC2c2ccc3cccc(OCc4ccccc4)c3n2)C1=O (racemic)
minimal effective dose (Mus musculus [6]): 300 mg/kg | Activity (Mus musculus [2]): inactive | Activity (Mus musculus [10]): Non-toxic | Activity (Mus musculus [8]): Non-toxic | minimal effective dose (Mus musculus [11]): 300 mg/kg | Activity (Mus musculus [9]): inactive

CC(C)N1C(=O)NC2(CC2c2ccc3cccc(OCc4ccccc4)c3n2)C1=O (racemic)
minimal effective dose (Mus musculus [6]): 300 mg/kg | minimal effective dose (Mus musculus [7]): 100 mg/kg | Activity (Mus musculus [10]): Non-toxic | Activity (Mus musculus [8]): Non-toxic | minimal effective dose (Mus musculus [3]): 100 mg/kg | Activity (Mus musculus [5]): inactive

CCC(CO)N1C(=O)NC2(CC2c2ccc3cccc(OCc4ccccc4)c3n2)C1=O (racemic)
Ratio TD50/ED50 (Mus musculus [12]): 26.8 | Ratio TD50/ED50 (Mus musculus [13]): 1.7 | minimal effective dose (Mus musculus [6]): 30 mg/kg | minimal effective dose (Mus musculus [7]): 100 mg/kg | Activity (Mus musculus [10]): Non-toxic | Activity (Mus musculus [8]): Non-toxic | minimal effective dose (Mus musculus [3]): 30 mg/kg | TD50 at 0.5 h [4]: 365 mg/kg | minimal effective dose (Mus musculus [11]): 300 mg/kg | ED50 (Mus musculus [14]): 212 mg/kg | ED50 (Mus musculus [15]): 8.6 mg/kg

O=C1NC2(CC2c2ccc3cccc(OCc4ccccc4)c3n2)C(=O)N1C1CCCCC1 (racemic)
minimal effective dose (Mus musculus [6]): 300 mg/kg | minimal effective dose (Mus musculus [7]): 300 mg/kg | Activity (Mus musculus [10]): Non-toxic | minimal effective dose (Mus musculus [3]): 300 mg/kg | Activity (Mus musculus [5]): inactive

O=C1NC2(CC2c2ccc3cccc(OCc4ccccc4)c3n2)C(=O)N1Cc1ccccc1 (racemic)
Activity (Mus musculus [1]): inactive | minimal effective dose (Mus musculus [7]): 300 mg/kg | Activity (Mus musculus [10]): Non-toxic | minimal effective dose (Mus musculus [3]): 300 mg/kg | Activity (Mus musculus [5]): inactive

Cc1ccc(N2C(=O)NC3(CC3c3ccc4cccc(OCc5ccccc5)c4n3)C2=O)cc1 (racemic)
minimal effective dose (Mus musculus [6]): 100 mg/kg | Activity (Mus musculus [2]): inactive | Activity (Mus musculus [10]): Non-toxic | Activity (Mus musculus [5]): inactive | Activity (Mus musculus [9]): inactive

COc1ccc(N2C(=O)NC3(CC3c3ccc4cccc(OCc5ccccc5)c4n3)C2=O)cc1 (racemic)
Ratio TD50/ED50 (Mus musculus [12]): 22.2 | Ratio TD50/ED50 (Mus musculus [13]): 1.6 | minimal effective dose (Mus musculus [6]): 30 mg/kg | minimal effective dose (Mus musculus [7]): 300 mg/kg | Activity (Mus musculus [10]): Non-toxic | Activity (Mus musculus [8]): Non-toxic | minimal effective dose (Mus musculus [3]): 100 mg/kg | TD50 at 0.5 h [4]: 433 mg/kg | Activity (Mus musculus [5]): inactive | ED50 (Mus musculus [14]): 279 mg/kg | ED50 (Mus musculus [15]): 19.5 mg/kg

O=C1NC2(CC2c2ccc3cccc(OCc4ccccc4)c3n2)C(=O)N1c1ccc([N+](=O)[O-])cc1 (racemic)
Activity (Mus musculus [1]): inactive | minimal effective dose (Mus musculus [7]): 300 mg/kg | Activity (Mus musculus [10]): Non-toxic | Activity (Mus musculus [8]): Non-toxic | minimal effective dose (Mus musculus [3]): 300 mg/kg | Activity (Mus musculus [5]): inactive

O=C1NC2(CC2c2ccc3cccc(OCc4ccccc4)c3n2)C(=O)N1c1ccc(F)cc1 (racemic)
minimal effective dose (Mus musculus [6]): 300 mg/kg | Activity (Mus musculus [2]): inactive | Activity (Mus musculus [10]): Non-toxic | Activity (Mus musculus [5]): inactive | Activity (Mus musculus [9]): inactive

O=C1NC2(CC2c2ccc3cccc(OCc4ccccc4)c3n2)C(=O)N1c1ccc(C(F)(F)F)cc1 (racemic)
minimal effective dose (Mus musculus [6]): 300 mg/kg | Activity (Mus musculus [2]): inactive | Activity (Mus musculus [10]): Non-toxic | minimal effective dose (Mus musculus [3]): 300 mg/kg | minimal effective dose (Mus musculus [11]): 300 mg/kg

O=C1NC2(CC2c2ccc3cccc(OCc4ccccc4)c3n2)C(=O)N1c1ccc(Cl)cc1 (racemic)
minimal effective dose (Mus musculus [6]): 300 mg/kg | Activity (Mus musculus [2]): inactive | MTD at 0.5 h [4]: 100 mg/kg | Activity (Mus musculus [5]): inactive | Activity (Mus musculus [9]): inactive

O=C1NC2(CC2c2ccc3cccc(OCc4ccccc4)c3n2)C(=O)N1c1ccc(Br)cc1 (racemic)
Activity (Mus musculus [1]): inactive | Activity (Mus musculus [2]): inactive | minimal effective dose (Mus musculus [3]): 300 mg/kg | MTD at 0.5 h [4]: 100 mg/kg | Activity (Mus musculus [5]): inactive

O=C1NC2(CC2c2ccc3cccc(OCc4ccccc4)c3n2)C(=O)N1c1cc(Cl)cc(Cl)c1 (racemic)
Activity (Mus musculus [1]): inactive | minimal effective dose (Mus musculus [7]): 300 mg/kg | Activity (Mus musculus [8]): Non-toxic | MTD at 0.5 h [4]: 300 mg/kg | Activity (Mus musculus [5]): inactive | Activity (Mus musculus [9]): inactive

NC(=O)N1c2ccccc2C=Cc2ccccc21 [CARBAMAZEPINE]
ED50 (Mus musculus [14]): > 100 mg/kg | ED50 (Mus musculus [15]): 8.8 mg/kg

CCC1(C)CC(=O)NC1=O (stereo not drawn) [ETHOSUXIMIDE]
Activity (Mus musculus [1]): inactive | minimal effective dose (Mus musculus [7]): 100 mg/kg | Activity (Mus musculus [10]): Non-toxic | Activity (Mus musculus [8]): Non-toxic | minimal effective dose (Mus musculus [11]): 300 mg/kg | Activity (Mus musculus [9]): inactive

CCC1(c2ccccc2)C(=O)NC(=O)NC1=O [PHENOBARBITAL]
ED50 (Mus musculus [14]): 13.2 mg/kg | ED50 (Mus musculus [15]): 21.8 mg/kg

O=C1NC(=O)C(c2ccccc2)(c2ccccc2)N1 [PHENYTOIN]
minimal effective dose (Mus musculus [6]): 30 mg/kg | Activity (Mus musculus [2]): inactive | minimal effective dose (Mus musculus [3]): 30 mg/kg | Activity (Mus musculus [5]): inactive | ED50 (Mus musculus [14]): > 300 mg/kg

CCCC(CCC)C(=O)[O-].[Na+] [VALPROATE SODIUM]
ED50 (Mus musculus [14]): 149 mg/kg
